This is an account of results in ChEMBL document CHEMBL2177095, “Discovery of selective and potent inhibitors of gram-positive bacterial thymidylate kinase (TMK)” (J Med Chem, 2012).

In general, NOAEL refers to the highest dose or exposure tested at which no adverse effect was seen. As usually defined, the IC50 is the concentration that inhibits the measured activity by half. What is called logD is lipophilicity at a set pH, counting ionised and neutral species. Low values mean a more hydrophilic compound, high ones a more lipophilic compound.

Structures are written as SMILES. In brackets after ≈: the same amount, converted by molar mass. Where only a bound is given, the exact number is not on record here.

Data set [1] in a line: Toxicity in Staphylococcus aureus infected mouse thigh infection model assessed as incidence of adverse events. It counts as organism-based, Thigh muscle. Particulars: in vivo.
Another data set concerns Candida albicans. The data set can be described thus: Toxicity against Candida albicans. It counts as organism-based.
The test system of data set [2] is Staphylococcus aureus. As to the kind of experiment: Antimicrobial activity against Staphylococcus aureus infected in mouse thigh infection model assessed as compound dose causing microbial infection stasis administered as single dose. It counts as functional, Thigh muscle.
Data set [3] can be described thus: Toxicity against human A549 cells. It counts as cell-based. Particulars: read-out: MIC.
For the next data set, the system named is Enterococcus faecalis. As to the kind of experiment: Antimicrobial activity against vancomycin-resistant Enterococcus faecalis by broth microdilution method. It counts as functional. Put shortly: (§1)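 MICs were determined against bacterial strains from the AstraZeneca collection. For S. aureus, MSQS means methicillin- and quinolone-sensitive, and MRQR means methicillin- and quinolone-resistant.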
For orientation: Broth dilution looks for growth in wells or tubes with falling amounts of substance.

The next data set concerns Enterococcus faecium. The data set can be described thus: Antimicrobial activity against linezolid-resistant Enterococcus faecium by broth microdilution method. It counts as functional. Put shortly: as §1
Data set [4] relates to Staphylococcus epidermidis. The data set can be described thus: Antimicrobial activity against Staphylococcus epidermidis by broth microdilution method. Type of data set: functional. The method in brief: (§2)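 Test organisms were strains from the AstraZeneca collection.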
The test system of a further data set is Streptococcus pyogenes. The data set can be described thus: Antimicrobial activity against Streptococcus pyogenes by broth microdilution method. Type of data set: functional. The method in brief: as §2
Data set [5] has as its system Staphylococcus aureus. As to the kind of experiment: Antimicrobial activity against methicillin and quinolone-resistant Staphylococcus aureus by broth microdilution method. Type of data set: functional. Put shortly:
as §1

A further data set concerns the target T1, Thymidylate kinase (Homo sapiens, UniProt P23919).
T1 sequence (P23919 whole entry): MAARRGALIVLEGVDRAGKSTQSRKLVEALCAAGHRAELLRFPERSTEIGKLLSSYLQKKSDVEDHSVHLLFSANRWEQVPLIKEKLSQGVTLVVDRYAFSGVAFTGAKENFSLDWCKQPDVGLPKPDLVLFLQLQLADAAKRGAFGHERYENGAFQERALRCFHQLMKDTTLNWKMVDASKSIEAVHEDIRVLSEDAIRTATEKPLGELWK
As to the kind of experiment: Inhibition of human thymidylate kinase assessed as effect on ATP production by Escherichia coli DdlA and Malachite green reagent based assay.

The subject of data set [6] is Staphylococcus aureus. The data set can be described thus: Antimicrobial activity against methicillin and quinolone-sensitive Staphylococcus aureus by broth microdilution method. It counts as functional. The method in brief:
as §1

The next data set has as its system Streptococcus pneumoniae. The data set can be described thus: Antimicrobial activity against Streptococcus pneumoniae by broth microdilution method. Type of data set: functional. Put shortly:
as §2

A short description of data set [7]: Partition coefficient, log D of the compound at pH 7.4 by shake flask method. Particulars: octanol/water.
Data set [8] is described as follows: Inhibition of Staphylococcus aureus thymidylate kinase assessed as effect on conversion of dTDP to dTMP by luciferin/luciferase reporter gene based assay. A general note: A reporter such as luciferase makes a cellular process visible.
Data set [9] in a line: Inhibition of Streptococcus pneumoniae thymidylate kinase assessed as effect on conversion of dTDP to dTMP by luciferin/luciferase reporter gene based assay.

Regarding `Cc1cn([C@H]2CCCN([C@H](CC(C)(C)C)c3ccc(C(=O)O)c(Oc4cccc(Br)c4)c3)C2)c(=O)[nH]c1=O`, the NOAEL in data set [1] came to 800 mg/kg/day. The MIC against Candida albicans was greater than 64 µg/mL; in the data set on Enterococcus faecalis, 1 µg/mL (≈ 1.71 µM); with Enterococcus faecium it was 0.25 µg/mL (≈ 0.428 µM); in [4] it was 2 µg/mL (≈ 3.42 µM); against Streptococcus pyogenes, 0.08 µg/mL (≈ 0.137 µM); in the data set on Staphylococcus aureus [5], 0.25 µg/mL (≈ 0.428 µM). The MIC is 0.25 µg/mL (≈ 0.428 µM) in the data set with Staphylococcus aureus [6] and 0.02 µg/mL (≈ 0.0342 µM) against Streptococcus pneumoniae. Further, the Activity with Staphylococcus aureus [2] was determined as 150 mg/kg. The MCC in data set [3] is greater than 64 µg/mL. Moreover, the values for the IC50 (at Thymidylate kinase; in data set [8]; in [9]) were 62000 nM, 0.8 nM and 0.2 nM, respectively. Also, the logD in data set [7] was determined as 1.1.
With `C[C@H]1COc2c(N3CCN(C)CC3)c(F)cc3c(=O)c(C(=O)O)cn1c23.C[C@H]1COc2c(N3CCN(C)CC3)c(F)cc3c(=O)c(C(=O)O)cn1c23.O` [LEVOFLOXACIN], in the data set with Staphylococcus aureus [2], the Activity stood at 40 mg/kg.
With `CCCCC[C@H](c1ccc(C(=O)O)c(Oc2cccc(Br)c2)c1)N1CCC[C@H](n2cc(C)c(=O)[nH]c2=O)C1`, the MIC with Candida albicans was greater than 64 µg/mL; against Enterococcus faecalis, 0.06 µg/mL (≈ 0.103 µM); with Enterococcus faecium it was 0.25 µg/mL (≈ 0.428 µM); in data set [4], 0.5 µg/mL (≈ 0.855 µM); in the data set with Streptococcus pyogenes, 0.04 µg/mL (≈ 0.0684 µM); with Staphylococcus aureus [5], 0.1 µg/mL (≈ 0.171 µM). The MIC in the data set with Staphylococcus aureus [6] was 0.25 µg/mL (≈ 0.428 µM); in the data set on Streptococcus pneumoniae, 0.01 µg/mL (≈ 0.0171 µM). Besides, the MCC in data set [3] is greater than 64 µg/mL. In addition, the figures for the half-inhibitory concentration (IC50) (at Thymidylate kinase; in data set [8]; in data set [9]) were 32000 nM, 0.5 nM and less than 0.1 nM, respectively. In addition, the pH-dependent lipophilicity (logD) in data set [7] was 1.1.
On to `CCC(C)(C)C[C@H](c1ccc(C(=O)O)c(Oc2cccc(Cl)c2)c1)N1CCC[C@H](n2cc(C)c(=O)[nH]c2=O)C1`, for which the MIC with Candida albicans is greater than 64 µg/mL; against Staphylococcus aureus [5], 0.1 µg/mL (≈ 0.18 µM); with Staphylococcus aureus [6] it was 0.25 µg/mL (≈ 0.451 µM); in the data set with Streptococcus pneumoniae, 0.05 µg/mL (≈ 0.0902 µM). Besides, the MCC in [3] is greater than 64 µg/mL. Moreover, the IC50 turned out to be 43400 nM at Thymidylate kinase, 1 nM in data set [8] and 0.3 nM in data set [9]. This compound also gave a logD in data set [7] of 1.4.
Take `Cc1cn([C@H]2CCCN([C@H](C)c3ccc(C(=O)O)c(Oc4cccc(Cl)c4)c3)C2)c(=O)[nH]c1=O`: the MIC in the data set on Candida albicans is greater than 64 µg/mL; with Staphylococcus aureus [5], 8 µg/mL (≈ 16.5 µM); with Staphylococcus aureus [6] it was 4 µg/mL (≈ 8.27 µM); with Streptococcus pneumoniae it was 0.1 µg/mL (≈ 0.207 µM). In addition, in data set [3], the MCC is greater than 64 µg/mL. The IC50 on Thymidylate kinase was determined as 150000 nM; in [8], 2.5 nM; in data set [9] it was 0.3 nM. The logD in [7] was -0.26.
